According to ChEMBL document CHEMBL5058577, “EUbOPEN Chemogenomics Library 2 (Multiplex)” (2022):

Tested on: U2OS
Experiment: Multiplex assay against U2OS
Type: toxicity, cell-based
Conditions: human
Outline: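 Imaging took place on a CQ1 microscope at 37°C and 5% CO2 once compound had been added to live cells stained at seeding with Hoechst33342, BioTracker Green Microtubule Cytoskeleton Dye, MitoTracker Red and Annexin V Alexa Fluor 680. CellPathfinder machine-learning gating classed cells as Hoechst high-intensity objects or normal cells, classed normal cells as having healthy, pyknosed or fragmented nuclei, and classed pyknosed cells as mitotic or apoptotic. Tubulin, mitochondrial-mass and membrane-permeability phenotypes are per cents of the healthy-nucleus cells.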

[1] = 12 h, 1 µM, compound concentration 1 uM, replicate 1
[2] = 12 h, 1 µM, compound concentration 1 uM, replicate 2
[3] = 12 h, 10 µM, compound concentration 10 uM, replicate 1
[4] = 12 h, 10 µM, compound concentration 10 uM, replicate 2
[5] = 24 h, 1 µM, compound concentration 1 uM, replicate 1
[6] = 24 h, 1 µM, compound concentration 1 uM, replicate 2
[7] = 24 h, 10 µM, compound concentration 10 uM, replicate 1
[8] = 24 h, 10 µM, compound concentration 10 uM, replicate 2
[9] = 48 h, 1 µM, compound concentration 1 uM, replicate 1
[10] = 48 h, 1 µM, compound concentration 1 uM, replicate 2
[11] = 48 h, 10 µM, compound concentration 10 uM, replicate 1
[12] = 48 h, 10 µM, compound concentration 10 uM, replicate 2

`CCn1c(-c2nc3cc(C(=O)N4CCCC(N)C4)ccc3n2C)cc2ccccc21.Cl` (stereo unspecified) was tested, and the “Population Apoptotic (%)” value [1] was 61%, the “Population Fragmented Nuclei (%)” value [1] was 22% and the “Population Healthy Nuclei (%)” value [1] was 67%. The “Population Hoechst High Intensity Objects (%)” value [1] was 0%, the “Population Membrane Permeable-Phenotype (%)” value [1] was 4% and the “Population Mitochondria Different-Phenotype (%)” value [1] was 3%. The “Population Mitotic Cells (%)” value [1] was 38%, the “Population Normal (%)” value [1] was 99% and the “Population Pyknosed Nuclei (%)” value [1] was 9%. For the same compound, the “Population Tubulin-Different-Phenotype (%)” value [1] was 2%, the “Total Cell Count” value [1] was 213 and the “Population Apoptotic (%)” value [2] was 100%. For the same compound, the “Population Fragmented Nuclei (%)” value [2] was 18%, the “Population Healthy Nuclei (%)” value [2] was 77% and the “Population Hoechst High Intensity Objects (%)” value [2] was 5%. The “Population Membrane Permeable-Phenotype (%)” value [2] was 15%, the “Population Mitochondria Different-Phenotype (%)” value [2] was 18% and the “Population Mitotic Cells (%)” value [2] was 0%. For the same compound, the “Population Normal (%)” value [2] was 94%, the “Population Pyknosed Nuclei (%)” value [2] was 3% and the “Population Tubulin-Different-Phenotype (%)” value [2] was 13%. The “Total Cell Count” value [2] was 90, the “Population Apoptotic (%)” value [3] was 48% and the “Population Fragmented Nuclei (%)” value [3] was 24%. For the same compound, the “Population Healthy Nuclei (%)” value [3] was 56%, the “Population Hoechst High Intensity Objects (%)” value [3] was 2% and the “Population Membrane Permeable-Phenotype (%)” value [3] was 34%. The “Population Mitochondria Different-Phenotype (%)” value [3] was 29%, the “Population Mitotic Cells (%)” value [3] was 51% and the “Population Normal (%)” value [3] was 97%. The “Population Pyknosed Nuclei (%)” value [3] was 19%, the “Population Tubulin-Different-Phenotype (%)” value [3] was 27% and the “Total Cell Count” value [3] was 277. The “Population Apoptotic (%)” value [4] was 54%, the “Population Fragmented Nuclei (%)” value [4] was 21% and the “Population Healthy Nuclei (%)” value [4] was 60%. For the same compound, the “Population Hoechst High Intensity Objects (%)” value [4] was 1%, the “Population Membrane Permeable-Phenotype (%)” value [4] was 25% and the “Population Mitochondria Different-Phenotype (%)” value [4] was 55%. For the same compound, the “Population Mitotic Cells (%)” value [4] was 45%, the “Population Normal (%)” value [4] was 98% and the “Population Pyknosed Nuclei (%)” value [4] was 18%. The “Population Tubulin-Different-Phenotype (%)” value [4] was 48%, the “Total Cell Count” value [4] was 135 and the “Population Apoptotic (%)” value [5] was 82%. The “Population Fragmented Nuclei (%)” value [5] was 22%, the “Population Healthy Nuclei (%)” value [5] was 68% and the “Population Hoechst High Intensity Objects (%)” value [5] was 1%. The “Population Membrane Permeable-Phenotype (%)” value [5] was 6%, the “Population Mitochondria Different-Phenotype (%)” value [5] was 3% and the “Population Mitotic Cells (%)” value [5] was 17%. For the same compound, the “Population Normal (%)” value [5] was 98%, the “Population Pyknosed Nuclei (%)” value [5] was 9% and the “Population Tubulin-Different-Phenotype (%)” value [5] was 3%. The “Total Cell Count” value [5] was 249, the “Population Apoptotic (%)” value [6] was 66% and the “Population Fragmented Nuclei (%)” value [6] was 25%. For the same compound, the “Population Hoechst High Intensity Objects (%)” value [6] was 3%, the “Population Membrane Permeable-Phenotype (%)” value [6] was 14% and the “Population Mitochondria Different-Phenotype (%)” value [6] was 13%. For the same compound, the “Population Mitotic Cells (%)” value [6] was 33%, the “Population Normal (%)” value [6] was 96% and the “Population Pyknosed Nuclei (%)” value [6] was 5%. The “Population Tubulin-Different-Phenotype (%)” value [6] was 13%, the “Total Cell Count” value [6] was 112 and the “Population Apoptotic (%)” value [7] was 62%. The “Population Fragmented Nuclei (%)” value [7] was 27%, the “Population Healthy Nuclei (%)” value [7] was 54% and the “Population Hoechst High Intensity Objects (%)” value [7] was 2%. For the same compound, the “Population Membrane Permeable-Phenotype (%)” value [7] was 16%, the “Population Mitochondria Different-Phenotype (%)” value [7] was 34% and the “Population Mitotic Cells (%)” value [7] was 38%. The “Population Normal (%)” value [7] was 97%, the “Population Pyknosed Nuclei (%)” value [7] was 17% and the “Population Tubulin-Different-Phenotype (%)” value [7] was 11%. The “Total Cell Count” value [7] was 288, the “Population Apoptotic (%)” value [8] was 73% and the “Population Fragmented Nuclei (%)” value [8] was 19%. For the same compound, the “Population Healthy Nuclei (%)” value [8] was 64%, the “Population Hoechst High Intensity Objects (%)” value [8] was 3% and the “Population Membrane Permeable-Phenotype (%)” value [8] was 20%. For the same compound, the “Population Mitochondria Different-Phenotype (%)” value [8] was 53%, the “Population Mitotic Cells (%)” value [8] was 26% and the “Population Normal (%)” value [8] was 96%. For the same compound, the “Population Pyknosed Nuclei (%)” value [8] was 16%, the “Population Tubulin-Different-Phenotype (%)” value [8] was 26% and the “Total Cell Count” value [8] was 146. The “Population Apoptotic (%)” value [9] was 75%, the “Population Fragmented Nuclei (%)” value [9] was 16% and the “Population Healthy Nuclei (%)” value [9] was 76%. For the same compound, the “Population Hoechst High Intensity Objects (%)” value [9] was 2%, the “Population Membrane Permeable-Phenotype (%)” value [9] was 8% and the “Population Mitochondria Different-Phenotype (%)” value [9] was 3%. The “Population Mitotic Cells (%)” value [9] was 25%, the “Population Normal (%)” value [9] was 97% and the “Population Pyknosed Nuclei (%)” value [9] was 6%. The “Population Tubulin-Different-Phenotype (%)” value [9] was 5%, the “Total Cell Count” value [9] was 354 and the “Population Apoptotic (%)” value [10] was 70%. The “Population Fragmented Nuclei (%)” value [10] was 22%, the “Population Healthy Nuclei (%)” value [10] was 70% and the “Population Hoechst High Intensity Objects (%)” value [10] was 4%. For the same compound, the “Population Membrane Permeable-Phenotype (%)” value [10] was 10%, the “Population Mitochondria Different-Phenotype (%)” value [10] was 9% and the “Population Mitotic Cells (%)” value [10] was 30%. For the same compound, the “Population Normal (%)” value [10] was 95%, the “Population Pyknosed Nuclei (%)” value [10] was 7% and the “Population Tubulin-Different-Phenotype (%)” value [10] was 8%. For the same compound, the “Total Cell Count” value [10] was 145, the “Population Apoptotic (%)” value [11] was 78% and the “Population Fragmented Nuclei (%)” value [11] was 26%. The “Population Healthy Nuclei (%)” value [11] was 53%, the “Population Hoechst High Intensity Objects (%)” value [11] was 5% and the “Population Membrane Permeable-Phenotype (%)” value [11] was 23%. For the same compound, the “Population Mitochondria Different-Phenotype (%)” value [11] was 22%, the “Population Mitotic Cells (%)” value [11] was 21% and the “Population Normal (%)” value [11] was 94%. For the same compound, the “Population Pyknosed Nuclei (%)” value [11] was 19%, the “Population Tubulin-Different-Phenotype (%)” value [11] was 11% and the “Total Cell Count” value [11] was 353. For the same compound, the “Population Apoptotic (%)” value [12] was 77%, the “Population Fragmented Nuclei (%)” value [12] was 18% and the “Population Healthy Nuclei (%)” value [12] was 64%. For the same compound, the “Population Hoechst High Intensity Objects (%)” value [12] was 6%, the “Population Membrane Permeable-Phenotype (%)” value [12] was 24% and the “Population Mitochondria Different-Phenotype (%)” value [12] was 39%. For the same compound, the “Population Mitotic Cells (%)” value [12] was 22%, the “Population Normal (%)” value [12] was 93% and the “Population Pyknosed Nuclei (%)” value [12] was 16%. The “Population Tubulin-Different-Phenotype (%)” value [12] was 19% and the “Total Cell Count” value [12] was 173.
